# Most compounds without a hit are left out; they make up all but 2.9% or so of the library.
# ATG4B inhibitor: blocks human ATG4B protease cleavage of LC3 substrate. Q9Y4P1. ATG4B cleavage of LC3-PLA2, NBD-HPC fluorescence, 1 h. inhibition, % at 8.33 µM. AID 504462. 0.51% of 340,000 active; in the data active means inhibition above about 40%
# SIAE primary: inhibitors of human sialic acid acetylesterase SIAE | SIAE FP-Rh probe binding, fluorescence polarization | inhibition, % at 9.66 µM | 0.69% of 370,000 active;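 active means inhibition above a cutoff: mean of compounds within the control limits plus 3 SD of those, cut at about 17% in these data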
# PRMT1 inh: PRMT1 (human) inhibition, primary screen; Q99873; recombinant PRMT1, activity-based probe fluorescence polarization; inhibition, % at 2.79 µM; 1.3% of 370,000 active;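 active means inhibition above about 21% made by adding two undisclosed values, limit read from the data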
# TCR CD3 inh: blocks the human TCR-CD3 interaction; 0.37% of 360,000 active; TAMRA-labeled TCR probe fluorescence, biochemical; inhibition, % at 9.4 µM;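 further: recombinant mutant TCR 2C K166C tagged with TAMRA read by polarization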
# HTRA1 inhibitor: blocks human HTRA1 serine peptidase | Q92743 | recombinant HTRA1, FP-rhodamine activity-based probe, fluorescence polarization | inhibition, % at 5.96 µM | 0.5% of 340,000 active; in the data active means inhibition above about 36%
# Target sequence (Q92743 whole entry, looked up): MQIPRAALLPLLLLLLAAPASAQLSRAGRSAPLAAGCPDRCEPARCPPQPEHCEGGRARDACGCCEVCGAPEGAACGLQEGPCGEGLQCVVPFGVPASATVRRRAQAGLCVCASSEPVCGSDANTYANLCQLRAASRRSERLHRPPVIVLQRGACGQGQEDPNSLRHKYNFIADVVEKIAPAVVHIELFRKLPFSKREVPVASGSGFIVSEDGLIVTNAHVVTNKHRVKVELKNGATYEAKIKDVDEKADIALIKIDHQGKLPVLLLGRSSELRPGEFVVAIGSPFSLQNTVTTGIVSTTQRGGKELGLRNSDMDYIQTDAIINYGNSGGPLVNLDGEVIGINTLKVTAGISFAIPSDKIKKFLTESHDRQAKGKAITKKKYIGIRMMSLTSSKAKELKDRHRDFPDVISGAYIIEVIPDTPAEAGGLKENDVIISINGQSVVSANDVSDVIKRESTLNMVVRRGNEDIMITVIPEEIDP
# ABHD4 inh: inhibitors of mouse ABHD4; 0.54% of 370,000 active; Q8VD66; AID 720543; inhibition, % at 8.92 µM; purified mABHD4, FP-Rh probe fluorescence polarization;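 active means inhibition exceeding the mean over every tested compound plus 3 SD, cut at about 30% in these data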
#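 Material: mouse ABHD4 enzyme, wild type; Benchmarks: S159A mutant high control, sample median low control; Buffer or medium: HEPES pH 7.0, NaCl, Pluronic buffer; Signal: fluorescence polarization; Read-out: percent inhibition of probe binding, normalized to plate controls; Timing: pre-incubation 45 min, probe exposure 60 min, at 25 °C; Dosing: 8.92 µM, single dose.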
# ATG4B conf: confirmation of human ATG4B inhibitors. shares compounds with ATG4B inhibitor. ATG4B protease fluorescent substrate cleavage assay. AID 504757. inhibition, % at 8.33 µM. 92% of 320 active; in the data active means inhibition above about 39%
# PLA2 ctr: inhibits human PLA2, flagging false ATG4B inhibitors; inhibition, % at 8.33 µM; 66% of 1,600 active; purified PLA2, NBD-C6-HPC fluorescence, 45 min; shares compounds with ATG4B inhibitor; in the data active means inhibition above about 50%
# Target sequence (P04054 whole entry, looked up): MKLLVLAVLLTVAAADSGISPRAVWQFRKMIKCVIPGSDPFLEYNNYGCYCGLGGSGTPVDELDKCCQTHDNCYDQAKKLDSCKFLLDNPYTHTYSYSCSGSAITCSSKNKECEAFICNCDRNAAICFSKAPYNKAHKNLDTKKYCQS
# HTRA1 conf: HTRA1 (human) inhibition, confirmation | shares compounds with HTRA1 inhibitor | recombinant HTRA1, FP-rhodamine activity-based probe, fluorescence polarization | inhibition, % at 5.96 µM | 66% of 1,600 active | AID 540248;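 active means mean inhibition over three repeats above a set limit taken from the earlier primary screen, cut at about 37% in these data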;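 further: inhibitors block probe binding so polarization drops and inhibition rises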
# BSA probe FL: BSA probe counter-screen for TCR-CD3 inhibitors | 10% of 1,200 active | TAMRA-labeled BSA probe fluorescence counterscreen | shares compounds with TCR CD3 inh | inhibition, % at 9.4 µM; in the data active means inhibition above about 23%
# TCR-CD3 inh conf: confirmation of human TCR-CD3 interaction inhibitors; shares compounds with TCR CD3 inh; TAMRA-labeled TCR probe fluorescence binding assay; inhibition, % at 9.4 µM; 48% of 1,200 active
# PRMT1 confirm: confirmation of human PRMT1 inhibitors; AID 687036; recombinant His-PRMT1, activity-based probe fluorescence polarization; shares compounds with PRMT1 inh; 42% of 3,300 active; inhibition, % at 2.79 µM;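 active means mean inhibition across replicates above the hit cutoff derived for the earlier primary screen, cut at about 22% in these data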
# mABHD4 conf: confirmation of mouse ABHD4 inhibitors. shares compounds with ABHD4 inh. purified mABHD4, FP-Rh probe fluorescence polarization. inhibition, % at 8.92 µM. 55% of 1,800 active;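 active means mean inhibition across replicates above the hit cutoff set in the primary screen, cut at about 30% in these data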
# SIAE confirm: confirmation of human SIAE inhibitors. shares compounds with SIAE primary. SIAE FP-Rh activity-based probe, fluorescence polarization. inhibition, % at 9.66 µM. 13% of 2,300 active. AID 1117263;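 active means mean inhibition of the replicates above the hit cutoff set in the primary screen, cut at about 17% in these data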;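 further: inhibitors lower polarization as more probe stays unbound to SIAE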
# Hits are given with their value; . = inactive; / = not tested or not shown. Unless noted, no stated cut-off is given here; in the data, active means inhibition above about 19%; inactive means the rest.
SMILES,ATG4B inhibitor,SIAE primary,PRMT1 inh,TCR CD3 inh,HTRA1 inhibitor,ABHD4 inh,HTRA1 conf,others
CN(C)c1ccnc2c[cH-]cc12.[Fe].c1ccc(-[c-]2[c-](-c3ccccc3)[c-](-c3ccccc3)[c-](-c3ccccc3)[c-]2-c2ccccc2)cc1 (centres undefined),.,.,.,.,37,.,57,
C#CCNC(=O)C[C@H]1C[C@@]2(C(=O)OC)C(=C[C@H](COCc3ccccc3)O[C@@H]2C)N(Cc2ccccc2)C1=O,/,.,.,/,/,.,/,
C#CCN1CC(COc2ccccc2)Oc2cccc(Oc3ccc(C(C)C)cc3)c2S1(=O)=O (centres undefined),/,.,.,.,/,.,/,
O=C(O)COc1ccccc1/C=N/Nc1ccc(S(=O)(=O)Nc2ccc(Cl)cc2)cc1[N+](=O)[O-],.,.,.,.,54,63,88,mABHD4 conf=79
C[C@H]1C(c2ccccc2F)O[C@]2(C[C@H](O)c3ccccc3O2)C[C@@H]1O (some centres undefined),/,.,.,/,/,.,/,
COc1ccc(S[C@]2(C(=O)NCCCN(C)C)CC(=O)N[C@@H]2c2ccc(OC)cc2)cc1,/,.,.,/,/,.,/,
CN1C(=O)[C@@]2(O[C@H]3C=CC=CN3C3=C2C(=O)CCC3)c2cc([N+](=O)[O-])ccc21,/,.,.,.,/,.,/,
Clc1cccc(CNC2CCC23CCCCC3)c1 (centres undefined),/,.,.,/,/,.,/,
COc1ccc2c(C)cc(=O)oc2c1C,.,.,.,.,.,.,/,
COc1ccc(O)c(/C=N/NC(=S)Nc2cccc(S(=O)(=O)N(C)C)c2)c1,.,32.7,.,.,38.4,.,.,SIAE confirm=.
COC1=C(Br)C(=O)c2ncccc2C1=O,69,22,.,.,.,.,/,ATG4B conf=.;PLA2 ctr=.;SIAE confirm=.
COc1ccc(NC(=S)NNc2ccc([N+](=O)[O-])cc2S(=O)(=O)Nc2ccc(C)cc2C)cc1,43,47,24,.,.,39,/,PLA2 ctr=57;mABHD4 conf=38;SIAE confirm=.
COc1ccc(NS(=O)(=O)c2ccc3c(c2)[C@H]2C=CC[C@H]2[C@@H](c2ccc(C(=O)O)cc2)N3)cc1,78,29,38,.,57,44,53,ATG4B conf=.;PLA2 ctr=.;PRMT1 confirm=21;mABHD4 conf=61;SIAE confirm=20
CCOC(=O)[C@@]12CCCC3=C1N(CCC3)C(=O)[C@H]2CC(=O)N1CCC(c2ccccc2)CC1,/,.,.,/,/,.,/,
O=c1cc(-c2ccccc2)[nH]c2[nH]n(-c3ccccc3)c(=O)c12,.,.,.,.,.,.,/,
Cn1cccc1-c1cc(C(=O)N/N=C/c2cc(Br)ccc2O)[nH]n1,49,24,.,.,.,.,/,PLA2 ctr=56;SIAE confirm=.
Cc1ccc(NS(=O)(=O)c2cc([N+](=O)[O-])ccc2NNC(=S)Nc2cc(C)ccc2C)c(C)c1,58,31,.,.,.,.,/,PLA2 ctr=73;SIAE confirm=.
CN(C)c1cc2c(c(N(C)C)c1)C(=O)c1ccccc1C2=O,.,.,.,.,41,41,50,mABHD4 conf=33
Cc1ccc(C)c(S(=O)(=O)Nc2ccc3[nH]c(=O)[nH]c3c2)c1,.,.,.,.,.,.,/,
Oc1ccc(O)c(C=NNC(=S)NC2CC3CC2C2C=CCC32)c1 (centres undefined),/,34.0,.,.,46.8,29.7,72.8,mABHD4 conf=34.7;SIAE confirm=39.2
C1=C(CCNc2ncnc3c2[nH]c2ccccc23)CCCC1,49,23,.,.,.,.,/,PLA2 ctr=64;SIAE confirm=22
CCCCCn1nnnc1C1(C)CCCCC(=O)N1Cc1ccco1 (centres undefined),/,.,.,/,/,.,/,
C/C(CC(=O)N1CCN(C=O)CC1)=N\NC(=O)c1cc2ccccc2cc1O,.,20.0,.,.,39.2,40.1,36.8,mABHD4 conf=34.5;SIAE confirm=.
O=C(OC12CCCN(C1)/C(=C/c1ccccc1)C2)C1CCCC1 (centres undefined),/,.,.,/,/,.,/,
COc1cccc(-n2c(SCc3cc(=O)oc4cc(O)c(O)cc34)nc3ccccc3c2=O)c1,99,32,.,19,67,.,76,PLA2 ctr=100;BSA probe FL=.;TCR-CD3 inh conf=32;SIAE confirm=.
SMILES,ATG4B inhibitor,SIAE primary,PRMT1 inh,TCR CD3 inh,HTRA1 inhibitor,ABHD4 inh,HTRA1 conf,others
COc1cc2nc(Nc3ccc(C)c(Cl)c3)nc(N)c2cc1OC,.,58.2,.,.,36.3,42.1,45.6,mABHD4 conf=65.8;SIAE confirm=61.5
CNC(=O)C(=O)Nc1c(O)c2ccccc2[nH]c1=O,.,.,.,.,.,.,/,
C=CC[C@@H]1NN2C(=O)[C@@H](C)[C@@H]3c4ccccc4C=NN3[C@@H]2c2ccccc21,/,.,.,/,/,.,/,
O=C(NCC1CCN(C(=O)C(=O)c2cc3ccccc3o2)CC1)c1ccc2c(c1)OCCCO2,/,.,.,.,/,.,/,
COC(=O)c1ccc(Cl)c(NC(=O)CSc2nnc(-c3ccncc3)o2)c1,.,.,.,.,.,.,/,
NS(=O)(=O)c1ccc(N/N=C/c2ccc(O)cc2O)c([N+](=O)[O-])c1,.,.,.,.,.,.,/,
O=C(/C=C1\NC2(CCCC2)Cc2ccccc21)C(=O)N/N=C/c1ccc(O)c(O)c1,61,29,.,28,79,32,63,PLA2 ctr=68;mABHD4 conf=.;SIAE confirm=.
COc1ccc(-c2cc(CNc3nc4cc(-c5ccccc5C)sc4c(=O)n3C)on2)cc1,/,.,.,30.5,/,.,/,BSA probe FL=.;TCR-CD3 inh conf=.
O=C(NNc1c2ccccc2nc2ccccc12)c1ccccc1O,.,18.6,.,.,51.3,.,38.6,SIAE confirm=18.2
O=C(NC(Cc1c[nH]c2ccccc12)C(=O)Nc1ccc(F)c([N+](=O)[O-])c1)c1cccs1 (centres undefined),71,19,.,.,.,.,/,PLA2 ctr=81;SIAE confirm=.
CC(C)N1C(=O)CC(Nc2cccc3cccc(N)c23)C1=O (centres undefined),.,32.5,.,.,36.5,36.4,.,SIAE confirm=.
CCCC(=O)Nc1ccc2c(c1)C(=O)N(C)[C@H]1CC[C@@H](CC(=O)OC)O[C@@H]1CO2,/,.,.,/,/,.,/,
CCOC(=O)C1CCN(C2=C(NS(=O)(=O)c3ccc(Br)cc3)C(=O)c3ccccc3C2=O)CC1,.,19,.,.,47,45,65,mABHD4 conf=63
CCCCCCC(=O)NC1CCCCN(Cc2cccc(Cl)c2)C1=O (centres undefined),/,.,.,/,/,.,/,
